From ChEMBL document CHEMBL1833929, “Design, synthesis and anticancer activity of novel dihydrobenzofuro[4,5-b][1,8]naphthyridin-6-one derivatives” (Bioorg Med Chem Lett, 2011) come the findings set out here.

Test [1] is described as follows: Cell cycle arrest in human MCF7/ADR cells assessed as accumulation at G2/M phase at 5 uM after 48 hrs using propidium iodide staining by flow cytometry (reference value: 22.51 +/- 1.5 %). It counts as functional, cell-based. To be noted: NCI/ADR-RES. The procedure, abridged: (§1)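 MCF-7/ADR cells exposed to test agent for 48 h, collected, washed and suspended in cold PBS. Fixed in chilled 75% methanol, then stained with PI solution (100 µg/mL RNase, 10 µg/mL PI in PBS). Phase distribution (G1, S, G2/M) determined by flow cytometry. Mean ± SEM of three independent experiments; one-way ANOVA with Newman–Keuls post hoc test, p<0.05.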
For orientation: Flow cytometry measures light scatter and fluorescence of single cells or particles in a stream.

Test [2] relates to DU-145. The test can be described thus: Cytotoxicity against human DU145 cells after 24 hrs by MTT assay. Type of test: functional, cell-based. Particulars: DU-145, 24 h. The essentials: (§2)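 Cells kept in RPMI-1640 with 10% heat-inactivated FBS, 1.25 mM HEPES and 1% penicillin/streptomycin. Seeded at 2×10^3 cells/well and grown 48 h, then treated with a range of concentrations for 24 or 48 h. MTT (5 mg/mL) added for 4 h at 37 °C, formazan dissolved in DMSO, absorbance read at 540 nm. Triplicate. IC50 from log concentration vs % viability loss; doxorubicin reference.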

A short description of test [3]: Cell cycle arrest in human MCF7/ADR cells assessed as accumulation at S phase at 5 uM after 48 hrs using propidium iodide staining by flow cytometry (reference value: 15.34 +/- 0.98 %). It counts as functional, cell-based. Particulars: NCI/ADR-RES. The procedure, abridged: as §1
The subject of test [4] is LNCaP. The test can be described thus: Cytotoxicity against androgen receptor-positive human LNCAP cells after 48 hrs by MTT assay. Type of test: functional, cell-based. The procedure, abridged: as §2
In general terms: Formazan colour is commonly taken as a measure of viable cells.

Test [5] in a line: Cytotoxicity against human MCF7/ADR cells after 48 hrs by MTT assay. To be noted: NCI/ADR-RES. Type of test: functional, cell-based. The essentials: as §2
The nature of test [6]: Cell cycle arrest in human MCF7/ADR cells assessed as accumulation at G1 phase at 5 uM after 48 hrs using propidium iodide staining by flow cytometry (reference value: 62.15 +/- 3.14 %). Type of test: functional, cell-based. Particulars: NCI/ADR-RES. The procedure, abridged: as §1
The subject of test [7] is PC-3. Briefly: Cytotoxicity against androgen receptor-negative human PC3 cells after 48 hrs by MTT assay. Type of test: functional, cell-based. To be noted: PC-3, 48 h. The essentials:
as §2

In test [8] the test system is DU-145. Briefly: Cytotoxicity against human DU145 cells after 48 hrs by MTT assay. To be noted: DU-145, 48 h. It counts as functional, cell-based. The procedure, abridged: as §2
Test [9] relates to LNCaP. The test can be described thus: Cytotoxicity against androgen receptor-positive human LNCAP cells after 24 hrs by MTT assay. It counts as functional, cell-based. The procedure, abridged: as §2
The test system of test [10] is PC-3. Briefly: Cytotoxicity against androgen receptor-negative human PC3 cells after 24 hrs by MTT assay. Type of test: functional, cell-based. Particulars: PC-3, 24 h. The essentials: as §2
Test [11] can be described thus: Cytotoxicity against human MCF7/ADR cells after 24 hrs by MTT assay. It counts as functional, cell-based. To be noted: NCI/ADR-RES. The essentials: as §2
Test [12] is described as follows: Cell cycle arrest in human MCF7/ADR cells assessed as accumulation at G1 phase at 0.1 uM after 48 hrs using propidium iodide staining by flow cytometry (reference value: 62.15 +/- 3.14 %). It counts as functional, cell-based. To be noted: NCI/ADR-RES. The essentials: as §1
A short description of test [13]: Cell cycle arrest in human MCF7/ADR cells assessed as accumulation at G2/M phase at 0.2 uM after 48 hrs using propidium iodide staining by flow cytometry (reference value: 22.51 +/- 1.5 %). Type of test: functional, cell-based. Particulars: NCI/ADR-RES. The procedure, abridged:
as §1

Test [14] is described as follows: Cell cycle arrest in human MCF7/ADR cells assessed as accumulation at S phase at 0.2 uM after 48 hrs using propidium iodide staining by flow cytometry (reference value: 15.34 +/- 0.98 %). It counts as functional, cell-based. Particulars: NCI/ADR-RES. The essentials:
as §1

Test [15] can be described thus: Cell cycle arrest in human MCF7/ADR cells assessed as accumulation at G1 phase at 0.2 uM after 48 hrs using propidium iodide staining by flow cytometry (reference value: 62.15 +/- 3.14 %). Type of test: functional, cell-based. To be noted: NCI/ADR-RES. The essentials:
as §1

Test [16] in a line: Cell cycle arrest in human MCF7/ADR cells assessed as accumulation at G2/M phase at 0.05 uM after 48 hrs using propidium iodide staining by flow cytometry (reference value: 22.51 +/- 1.5 %). It counts as functional, cell-based. Particulars: NCI/ADR-RES. The procedure, abridged:
as §1

The nature of test [17]: Cell cycle arrest in human MCF7/ADR cells assessed as accumulation at S phase at 0.1 uM after 48 hrs using propidium iodide staining by flow cytometry (reference value: 15.34 +/- 0.98 %). Type of test: functional, cell-based. Particulars: NCI/ADR-RES. The essentials:
as §1

The subject of test [18] is MCF7. The test can be described thus: Cytotoxicity against estrogen receptor-positive human MCF7 cells after 48 hrs by MTT assay. It counts as functional, cell-based. Particulars: MCF7, 48 h. The procedure, abridged: as §2
Test [19] in a line: Cell cycle arrest in human MCF7/ADR cells assessed as accumulation at S phase at 0.05 uM after 48 hrs using propidium iodide staining by flow cytometry (reference value: 15.34 +/- 0.98 %). To be noted: NCI/ADR-RES. It counts as functional, cell-based. The essentials: as §1
The nature of test [20]: Cell cycle arrest in human MCF7/ADR cells assessed as accumulation at G1 phase at 0.05 uM after 48 hrs using propidium iodide staining by flow cytometry (reference value: 62.15 +/- 3.14 %). It counts as functional, cell-based. Particulars: NCI/ADR-RES. The essentials: as §1
Test [21] is described as follows: Cell cycle arrest in human MCF7/ADR cells assessed as accumulation at G2/M phase at 0.1 uM after 48 hrs using propidium iodide staining by flow cytometry (reference value: 22.51 +/- 1.5 %). Type of test: functional, cell-based. To be noted: NCI/ADR-RES. The procedure, abridged:
as §1

Test [22] relates to MCF7. Briefly: Cytotoxicity against estrogen receptor-positive human MCF7 cells after 24 hrs by MTT assay. To be noted: MCF7, 24 h. Type of test: functional, cell-based. The essentials: as §2
Test [23] deals with LNCaP. The test can be described thus: Ratio of IC50 for androgen receptor-negative human PC3 cells to IC50 for androgen receptor-positive human LNCAP cells. Type of test: functional.
Test [24] deals with MCF7. Briefly: Ratio of IC50 for androgen receptor-negative human PC3 cells to IC50 for estrogen receptor-positive human MCF7 cells. It counts as functional.
In another test the test system is NCI/ADR-RES. The test can be described thus: Ratio of IC50 for androgen receptor-negative human PC3 cells to IC50 for human MCF7/ADR cells. It counts as functional.
Test [25] has as its system MCF7. The test can be described thus: Ratio of doxorubicin IC50 to compound IC50 for estrogen receptor-positive human MCF7 cells after 48 hrs by MTT assay. Type of test: functional.
Test [26] relates to DU-145. Briefly: Ratio of IC50 for androgen receptor-negative human PC3 cells to IC50 for human DU145 cells. Type of test: functional.

The structures appear in SMILES notation. Bounds are passed on as bounds.

As to `COc1cccc2c1C(=O)c1c(O)c3c(c(O)c1C2=O)C[C@@](O)(C(=O)CO)C[C@@H]3O[C@H]1C[C@H](N)[C@H](O)[C@H](C)O1` [DOXORUBICIN], the Activity in test [1] was 24.6%; in test [3], 21.9%; in test [6], 53.3%. Moreover, the IC50 (commonly the point on the concentration scale where inhibition reaches its midpoint) in the test with DU-145 [2] is 6.24 µM; in the test on LNCaP [4], 1.66 µM; in test [5], 13.6 µM; with PC-3 [7], 1.22 µM; in the test on DU-145 [8], 0.58 µM; with LNCaP [9] it was 7.42 µM. Moreover, the IC50 in the test on PC-3 [10] is 4.1 µM; in test [11] it was over 20 µM.
For `COc1cc2c(c3c1c(=O)c1cccnc1n3C)C[C@H]([C@@]1(C)CO1)O2` (racemic), the Activity in [12] was 57.4%; in [13], 41.1%; in test [14] it was 7.68%; in [15], 51.2%; in test [16] it was 24.1%; in [17] it was 8.97%. The Activity in test [19] came out at 12.4%; in test [20], 63.5%; in test [21], 33.7%. Moreover, the IC50 with DU-145 [2] was 0.55 µM; with LNCaP [4] it was 0.14 µM; in test [5], 0.15 µM; with MCF7 [18], 0.26 µM; in the test with PC-3 [7], 0.3 µM; in the test with MCF7 [22] it was 0.66 µM. The IC50 in the test on DU-145 [8] is 0.15 µM; in the test on LNCaP [9] it was 0.48 µM; with PC-3 [10], 0.56 µM; in test [11], 0.49 µM.
As to `COc1cc2c(c3c1c(=O)c1cccnc1n3C)C[C@H]([C@]1(C)CO1)O2` (racemic), the Activity in test [12] was 64.6%; in [13], 28.3%; in test [14], 16.6%; in test [15] it was 55.2%; in test [16], 20.5%; in test [17], 13.6%. Further, the Activity in [19] worked out at 11.2%; in test [20] it was 68.4%; in [21], 21.8%. Besides, the IC50 worked out at 2.36 µM in the test with DU-145 [2]; 0.86 µM with LNCaP [4]; 0.92 µM in test [5]; 1.02 µM in the test with MCF7 [18]; 2.15 µM with PC-3 [7]; 1.84 µM in the test with MCF7 [22]. Moreover, the IC50 in the test with DU-145 [8] worked out at 0.84 µM; in the test on LNCaP [9] it was 2.48 µM; with PC-3 [10], 4.67 µM; in test [11], 2.21 µM. In addition, the “Ratio IC50” value with LNCaP [23] turned out to be 2; in the test with MCF7 [24], 2; with NCI/ADR-RES, 2; in the test with MCF7 [25], 1.5; with DU-145 [26] it was 2.
